Experimental findings from ChEMBL document CHEMBL1909525, “Synthesis and anticonvulsant activity of novel 2,6-diketopiperazine derivatives. Part 1: perhydropyrrole[1,2-a]pyrazines” (Eur J Med Chem, 2011) are described below.

In data set [1] the test system is Mus musculus. Kind of data set: Anticonvulsant activity in ip dosed albino Carworth Farms No.1 mouse assessed as protection against maximal electroshock-induced seizure after 0.25 hrs. Type of data set: functional. The conditions noted are these: albino Carworth Farms No.1, ip. The method, boiled down:
(§1)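 Mouse quantification at the time of peak effect, compound given i.p. in 0.5% methylcellulose. Groups of at least eight mice received varied doses until at least two points fell between 100 and 0% response. ED50 (MES, scMET) and TD50 (rotorod) with 95% CI by probit analysis (Finney). PI = TD50/ED50 MES.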

For data set [2], the system named is Mus musculus. Nature of the data set: Anticonvulsant activity in ip dosed albino Carworth Farms No.1 mouse assessed as protection against subcutaneous metrazol-induced seizure after 0.25 hrs. Type of data set: functional. The conditions noted are these: albino Carworth Farms No.1, 0.25 h. The procedure, abridged: as §1
In data set [3] the test system is Mus musculus. Kind of data set: Anticonvulsant activity in ip dosed albino Carworth Farms No.1 mouse assessed as time needs to show peak effect for protection against maximal electroshock-induced seizure. The format is functional. (The maximal electroshock test induces tonic seizures with an electrical stimulus.)
Data set [4] deals with Mus musculus. Kind of data set: Anticonvulsant activity in ip dosed albino Carworth Farms No.1 mouse assessed as protection against electric-current for 3 secs-induced seizure after 0.25 hrs by 6Hz minimal clonic seizure test. The format is functional. The conditions noted are these: albino Carworth Farms No.1, ip.
For data set [5], the system named is Mus musculus. Nature of the data set: Anticonvulsant activity in ip dosed albino Carworth Farms No.1 mouse assessed as time needs to show peak effect for electric-current for 3 secs-induced seizure after 0.25 hrs by 6Hz minimal clonic seizure test. Type of data set: functional.
Data set [6] has as its system Rattus norvegicus. Nature of the data set: Anticonvulsant activity in po dosed albino Sprague-Dawley rat assessed as protection against subcutaneous metrazol-induced seizure after 0.25 hrs. Type of data set: functional. The procedure, abridged: (§2)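 Rats dosed orally, compound in 0.5% methylcellulose. MES at 150 mA, 60 Hz, 0.2 s; scMET with pentylenetetrazole 70 mg/kg s.c. plus 30 min observation; rotorod for toxicity.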

The nature of data set [7]: Neurotoxicity in po dosed albino Sprague-Dawley rat assessed as motor impairment after 0.25 hrs by rotarod test. Type of data set: toxicity, organism-based. The conditions noted are these: in vivo. The procedure, abridged: as §2
For orientation: The rotarod test checks motor coordination on a turning rod.

Data set [8] relates to Rattus norvegicus. Kind of data set: Anticonvulsant activity in po dosed albino Sprague-Dawley rat assessed as time needs to show peak effect for protection against maximal electroshock-induced seizure after 0.25 hrs. The format is functional. The procedure, abridged: as §2
The subject of data set [9] is Mus musculus. Nature of the data set: Neurotoxicity in albino Carworth Farms No.1 mouse assessed as motor impairment at 30 mg/kg, ip after 0.5 hrs by rotarod test. The format is toxicity, organism-based. Also noted: dose 30 mg/kg, route intraperitoneal. The note with it: in vivo. The method, boiled down:
(§3)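 Rotorod neurotoxicity in mice at 6 r.p.m. Compound given i.p. (30, 100, 300 mg/kg) in 0.5% methylcellulose; tested at 30 min and 4 h. Impairment is inability to keep equilibrium on the rod for a given time; scored as impaired/tested.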

Data set [10] concerns Mus musculus. Nature of the data set: Neurotoxicity in albino Carworth Farms No.1 mouse assessed as motor impairment at 100 mg/kg, ip after 0.5 hrs by rotarod test. Type of data set: toxicity, organism-based. Also noted: dose 100 mg/kg, route intraperitoneal. The note with it: in vivo. The procedure, abridged:
as §3

Data set [11] deals with Mus musculus. Nature of the data set: Neurotoxicity in albino Carworth Farms No.1 mouse assessed as motor impairment at 300 mg/kg, ip after 0.5 hrs by rotarod test. Type of data set: toxicity, organism-based. Also noted: dose 300 mg/kg, route intraperitoneal. The conditions noted are these: in vivo. The method, boiled down:
as §3

Data set [12] has as its system Mus musculus. Nature of the data set: Anticonvulsant activity in albino Carworth Farms No.1 mouse assessed as protection against subcutaneous metrazol-induced seizure at 30 mg/kg, ip after 0.5 hrs. Also noted: dose 30 mg/kg. The format is functional, organism-based. The method, boiled down:
(§4)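 Mouse scMET test. Compound given i.p. (30, 100 or 300 mg/kg) in 0.5% methylcellulose. Pentylenetetrazole 85 mg/kg (CD97) given s.c. at 0.5 or 4 h, then mice observed for 30 min. Protection is absence of clonic spasms; scored as protected/tested.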

The test system of data set [13] is Mus musculus. Nature of the data set: Anticonvulsant activity in albino Carworth Farms No.1 mouse assessed as protection against subcutaneous metrazol-induced seizure at 30 mg/kg, ip after 4 hrs. The format is functional, organism-based. Also noted: dose 30 mg/kg. The method, boiled down:
as §4

In data set [14] the test system is Mus musculus. Kind of data set: Anticonvulsant activity in albino Carworth Farms No.1 mouse assessed as protection against subcutaneous metrazol-induced seizure at 100 mg/kg, ip after 0.5 hrs. Type of data set: functional, organism-based. Also noted: dose 100 mg/kg. The procedure, abridged: as §4
Data set [15] deals with Mus musculus. Nature of the data set: Anticonvulsant activity in albino Carworth Farms No.1 mouse assessed as protection against subcutaneous metrazol-induced seizure at 100 mg/kg, ip after 4 hrs. Also noted: dose 100 mg/kg. Type of data set: functional, organism-based. The method, boiled down:
as §4

The test system of data set [16] is Mus musculus. Nature of the data set: Anticonvulsant activity in albino Carworth Farms No.1 mouse assessed as protection against subcutaneous metrazol-induced seizure at 300 mg/kg, ip after 0.5 hrs. Type of data set: functional, organism-based. Also noted: dose 300 mg/kg. The method, boiled down: as §4
The subject of data set [17] is Mus musculus. Kind of data set: Anticonvulsant activity in albino Carworth Farms No.1 mouse assessed as protection against subcutaneous metrazol-induced seizure at 300 mg/kg, ip after 4 hrs. Type of data set: functional, organism-based. Also noted: dose 300 mg/kg. The method, boiled down: as §4
Data set [18] deals with Mus musculus. Kind of data set: Anticonvulsant activity in albino Carworth Farms No.1 mouse assessed as protection against maximal electroshock-induced seizure at 30 mg/kg, ip after 0.5 hrs. Type of data set: functional, organism-based. Also noted: dose 30 mg/kg. The method, boiled down:
(§5)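 Mouse MES test with compound given i.p. (30, 100 or 300 mg/kg) in 0.5% methylcellulose; tested at 0.5 and 4 h. Corneal stimulus of 50 mA at 60 Hz for 0.2 s, electrodes primed with 0.5% butacaine in 0.9% NaCl. Protection is abolition of hindlimb tonic extension; scored as protected/tested.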

Data set [19] has as its system Mus musculus. Kind of data set: Anticonvulsant activity in albino Carworth Farms No.1 mouse assessed as protection against maximal electroshock-induced seizure at 30 mg/kg, ip after 4 hrs. Type of data set: functional, organism-based. Also noted: dose 30 mg/kg. The procedure, abridged: as §5
Data set [20] deals with Mus musculus. Nature of the data set: Anticonvulsant activity in albino Carworth Farms No.1 mouse assessed as protection against maximal electroshock-induced seizure at 100 mg/kg, ip after 0.5 hrs. Also noted: dose 100 mg/kg. The format is functional, organism-based. The procedure, abridged: as §5
Data set [21] relates to Mus musculus. Kind of data set: Anticonvulsant activity in albino Carworth Farms No.1 mouse assessed as protection against maximal electroshock-induced seizure at 100 mg/kg, ip after 4 hrs. Also noted: dose 100 mg/kg. Type of data set: functional, organism-based. The procedure, abridged:
as §5

Data set [22] has as its system Mus musculus. Nature of the data set: Anticonvulsant activity in albino Carworth Farms No.1 mouse assessed as protection against maximal electroshock-induced seizure at 300 mg/kg, ip after 0.5 hrs. Also noted: dose 300 mg/kg. Type of data set: functional, organism-based. The method, boiled down:
as §5

In data set [23] the test system is Mus musculus. Nature of the data set: Anticonvulsant activity in albino Carworth Farms No.1 mouse assessed as protection against maximal electroshock-induced seizure at 300 mg/kg, ip after 4 hrs. Type of data set: functional, organism-based. Also noted: dose 300 mg/kg. The method, boiled down:
as §5

The test system of data set [24] is Mus musculus. Kind of data set: Neurotoxicity in albino Carworth Farms No.1 mouse assessed as motor impairment at 30 mg/kg, ip after 4 hrs by rotarod test. The format is toxicity, organism-based. Also noted: dose 30 mg/kg, route intraperitoneal. The note with it: in vivo. The procedure, abridged: as §3
The test system of data set [25] is Mus musculus. Kind of data set: Neurotoxicity in albino Carworth Farms No.1 mouse assessed as motor impairment at 300 mg/kg, ip after 4 hrs by rotarod test. Type of data set: toxicity, organism-based. Also noted: dose 300 mg/kg, route intraperitoneal. The note with it: in vivo. The method, boiled down:
as §3

The test system of data set [26] is Mus musculus. Nature of the data set: Anticonvulsant activity in albino Carworth Farms No.1 mouse assessed as protection against electric-current for 3 secs-induced seizure at 100 mg/kg, ip after 0.5 hrs by 6Hz minimal clonic seizure test. The format is functional. The procedure, abridged: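 6 Hz psychomotor seizure test in mice. Compound given i.p. as a suspension in 0.5% methylcellulose. Corneal stimulation at 32 mA, 0.2-ms monopolar rectangular pulses at 6 Hz for 3 s, from a constant-current device. Tests run 0.25–4 h after dosing. A mouse counted as protected if it resumed normal exploratory behaviour within 10 s; scored as protected/tested.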

Data set [27] in a line: Neurotoxicity in ip dosed albino Carworth Farms No.1 mouse assessed as motor impairment after 0.25 hrs by rotarod test. The conditions noted are these: Carworth Farms No.1 (albino), in vivo. Type of data set: toxicity, organism-based. The method, boiled down: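 Mouse quantification at the time of peak effect, compound given i.p. in 0.5% methylcellulose. Groups of at least eight mice received varied doses until at least two points fell between 100 and 0% response. PI = TD50/ED50 MES.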

Calls of active or inactive are those of the source. No cut-off for these calls is given here. A value given as a limit tells only on which side of the number the result lay.

By ED50 is commonly meant the midpoint of the dose-response relation. Usually TD50 stands for the 50% point of the dose-response relation for the toxic effect studied. On to `CCC1(c2ccccc2)C(=O)NC(=O)NC1=O` [PHENOBARBITAL], for which the median effective dose (ED50) in [1] was determined as 21.8 mg/kg; in [2], 13.2 mg/kg; in data set [4] it was 14.8 mg/kg; in data set [6], 11.6 mg/kg. For the same compound, the Time in data set [3] is 1 h; in data set [5], 0.5 h; in data set [8], 5 h. Also, in data set [7], the TD50 at 0.25 h amounted to 61.1 mg/kg.

For `O=C1CN2CCC[C@H]2C(=O)N1`, the Activity result in data set [9], in data set [10], in data set [11], in data set [24] and in data set [25] was “Non-toxic” throughout. Also, the outcome in data set [12], in data set [13], in data set [14], in data set [15], in [16] and in data set [17] was inactive. Further, the outcome in data set [18], in data set [19], in data set [20], in data set [21], in [22] and in data set [23] was inactive.

Turning to `COC(=O)[C@@H](c1ccccc1)N1CCC[C@H]1C(N)=O`, in [26], the outcome was Active. Further, the Activity entry in data set [11] is “Toxic”.

With `C[C@@H]1C(=O)NC(=O)[C@@H]2CCCN12`, the Activity entry in data set [9], in data set [10], in [11], in data set [24] and in data set [25] was “Non-toxic” throughout. Further, the outcome in [12], in [13], in data set [14], in [15], in data set [16] and in data set [17] was inactive. Further, the outcome in [18], in data set [19], in [20], in data set [21], in [22] and in [23] was inactive.

As to `CN1C(=O)[C@H](c2ccccc2)N2CCC[C@H]2C1=O.Cl`, the Activity result in data set [9] is “Non-toxic”; in data set [10], “Non-toxic”; in [11], “Toxic”; in data set [24], “Non-toxic”; in data set [25] it was “Non-toxic”. Moreover, the outcome in data set [12], in data set [13], in data set [14], in data set [15], in [17] and in data set [18] was inactive. In addition, the result in [19], in [20], in data set [21] and in data set [23] was inactive. Further, the outcome in data set [16] and in data set [22] was Active.

For `Cl.O=C1[C@H](c2ccccc2)N2CCC[C@H]2C(=O)N1Cc1ccccc1`, the Activity entry in [9], in data set [10], in [11], in data set [24] and in [25] was “Non-toxic” in each case. Also, the outcome in data set [12], in [13], in data set [14], in data set [15], in [16] and in [17] was inactive. Moreover, the outcome in data set [18], in data set [19], in data set [20], in data set [21] and in [23] was inactive. Besides, the result in [22] was Active.

For the compound `O=C1[C@@H]2CCCN2[C@H](c2ccccc2)C(=O)N1Cc1ccccc1`, the Activity result in data set [9], in data set [10], in data set [11], in data set [24] and in data set [25] was “Non-toxic” each time. Besides, the outcome in data set [12], in data set [13], in [14], in data set [15], in [16] and in data set [17] was inactive. In addition, the result in data set [18], in [19], in data set [20], in data set [21], in [22] and in data set [23] was inactive.

`CC[C@@H](C(N)=O)N1CCCC1=O`: in data set [27], the TD50 at 0.25 h is > 500 mg/kg. Further, in data set [5], the Time came to 1 h.

For the compound `COC[C@@H](NC(C)=O)C(=O)NCc1ccccc1` [LACOSAMIDE], the ED50 in data set [1] was 4.46 mg/kg; in data set [2] it was > 25 mg/kg; in data set [4], 9.99 mg/kg; in data set [6], > 250 mg/kg. In addition, the Time in data set [3], in [5] and in [8] was 0.5 h each time. Moreover, the TD50 at 0.25 h in data set [7] is > 500 mg/kg.
